# Measured values taken from paper PMC4723301 (Experimental biology and medicine (Maywood, N.J.), 2015).
# Legend:
# Cyp 2C9 = Cyp 2C9 (Homo sapiens, UniProt P11712); conditions: 24 h, 10 μM
# hepatocytes [1] = assay: Apoptosis, cytochrome C biosensor in sentinel hepatocytes; format: cell-based, human; conditions: for Effect on hepatocellular apoptosis biosensor: 600 μM caffeine, 28 days
# LX-2 stellate cells = assay: LX-2 stellate cell migration in SQL-SAL; format: cell-based, human; conditions: 30 nM methotrexate, days 4 and 7, vs vehicle control (p ≤ 0.05)
# [2] = tested on: human alpha- smooth muscle actin (alpha-SMA); assay: Indirect immunofluorescence of alpha-SMA in SQL-SAL; format: cell-based
# In short: (§1)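 Human liver model in a perfused microfluidic device: primary hepatocytes, EA.hy926, U937 and LX-2 cells, with the LX-2 cells in collagen. The LX-2 cells are transduced with pLVX-IRES-mito-mKate2 for identification. Perfusion at 5 µL/h with HMM plus 100 nM dexamethasone at 37℃, 5% CO2; test compound in 1% DMSO. On day 21, paraformaldehyde-fixed and stained by indirect immunofluorescence. Value is the ratio of average cellular antibody intensity in stellate versus non-stellate cells; equal-variance t-test.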
# [3] = tested on: collagen type 1, alpha 2 (COL1A2); assay: Indirect immunofluorescence of COL1A2 in SQL-SAL; format: cell-based, human; conditions: 30nM methotrexate, day 21, relative to vehicle control (p ≤ 0.05)
# In short: as §1
# LX2 cultures = conditions: human
# SQL-SAL [4] = assay: LDH leakage in efflux media of SQL-SAL devices; conditions: for Days with significant LDH release (p≤0.05): vs vehicle
# SQL-SAL [5] = assay: Urea secretion in efflux media of SQL-SAL devices
# SQL-SAL [6] = assay: Albumin secretion in efflux media of SQL-SAL devices
# hepatocytes [7] = assay: Mitochondrial-targeted ROS biosensor in sentinel hepatocytes; format: cell-based, human; conditions: troglitazone, measured over 24 h
# hepatocytes [8] = assay: Bile; format: cell-based, human; conditions: 50 μM troglitazone, day 10 devices, 10-min intervals for 60 min, vs vehicle (1% DMSO)
# SQL-SAL [9] = conditions: human, 180 μM
# SQL-SAL [10] = assay: SQL-SAL toxicity testing, overall response; conditions: 28μM troglitazone, over 21 days
# [11] = Urea secretion in efflux media of SQL-SAL devices; conditions: human
# [12] = Albumin secretion in efflux media of SQL-SAL devices; conditions: human
# hepatocytes [13] = assay: Hepatocyte area by HCA in SQL-SAL; conditions: 200 μM trovafloxacin (40 × Cmax) with 1 μg/mL LPS
# [14] = 28 μM troglitazone versus caffeine control
# [15] = 180 μM troglitazone, starting at day 1 of treatment
# Sequence of Cyp 2C9 (P11712 whole entry): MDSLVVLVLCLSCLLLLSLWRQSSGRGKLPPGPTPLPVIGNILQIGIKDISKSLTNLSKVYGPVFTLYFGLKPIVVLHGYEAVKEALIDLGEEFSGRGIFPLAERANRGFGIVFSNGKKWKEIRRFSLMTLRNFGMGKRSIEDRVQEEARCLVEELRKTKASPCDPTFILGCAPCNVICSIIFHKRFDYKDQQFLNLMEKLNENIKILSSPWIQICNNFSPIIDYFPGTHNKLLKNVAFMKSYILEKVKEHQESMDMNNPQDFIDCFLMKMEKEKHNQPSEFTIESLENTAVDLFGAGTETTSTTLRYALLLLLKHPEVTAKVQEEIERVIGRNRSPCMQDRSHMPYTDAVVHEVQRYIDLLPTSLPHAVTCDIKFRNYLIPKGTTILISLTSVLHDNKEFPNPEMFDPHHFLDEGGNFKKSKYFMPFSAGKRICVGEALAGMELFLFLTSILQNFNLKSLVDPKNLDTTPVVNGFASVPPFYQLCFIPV
smiles,measurement,setting,value
"O=C(O)Cc1ccccc1Nc1c(Cl)cccc1Cl [Diclofenac, diclofenac]",Metabolite found in efflux media (AUC),Cyp 2C9,36943 ±28302
Cn1c(=O)c2c(ncn2C)n(C)c1=O [caffeine],Effect on hepatocellular apoptosis biosensor,hepatocytes [1],no appreciable effect
same,Effect on hepatocellular apoptosis biosensor,hepatocytes [1]; listed as Caffeine,no significant effect
CN(Cc1cnc2nc(N)nc(N)c2n1)c1ccc(C(=O)N[C@@H](CCC(=O)O)C(=O)O)cc1 [methotrexate],LX-2 stellate cells proximal to the hepatocyte layer,LX-2 stellate cells,significantly accumulate
same,Expression of human alpha-SMA in LX-2 stellate cells,"[2]; 30nM methotrexate, day 21, relative to vehicle control (p ≤ 0.05)",increased
same,alpha-SMA expression in hepatocytes,[2]; methotrexate treatment,increased
same,"Expression of collagen, type 1, alpha 2 (COL1A2) in LX-2 stellate cells",[3],increased
same,maximum tolerated concentration,LX2 cultures,100 nM
CS(=O)(=O)Nc1ccc([N+](=O)[O-])cc1Oc1ccccc1 [nimesulide],Apoptotic hepatocytes,hepatocytes [1]; 210 μM nimesulide (10 × Cmax),rapid increase
same,Effect on LDH,SQL-SAL [4]; 210 μM nimesulide (10 × Cmax),rapid release
same,Change in urea,SQL-SAL [5]; 210 μM nimesulide (10 × Cmax),decreases
same,Change in albumin,SQL-SAL [6]; 210 μM nimesulide (10 × Cmax),decreases
Cc1c(C)c2c(c(C)c1O)CCC(C)(COc1ccc(CC3SC(=O)NC3=O)cc1)O2 (stereo not shown) [troglitazone],Induction of apoptosis (loss of mitochondrial cytochrome C biosensor intensity) began on day,hepatocytes [1]; 28 μM troglitazone,10 days
same,Induction of apoptosis (loss of mitochondrial cytochrome C biosensor intensity) began on day,hepatocytes [1]; 180 μM troglitazone,1 days
same,"Days with significant levels (p ≤ 0.05) of apoptosis, cytochrome C biosensor",hepatocytes [1]; troglitazone 28 μM,16 to 28 days
same,"Days with significant levels (p ≤ 0.05) of apoptosis, cytochrome C biosensor",hepatocytes [1]; troglitazone 180 μM,1 to 15 days
same,"ROS, mitochondrial-targeted ROS biosensor",hepatocytes [7],increase in ROS
same,CMFDA uptake and canalicular efflux,hepatocytes [8],slower uptake and inhibition of efflux
same,Acute toxicity produced within,SQL-SAL [9],2 to 4 days
same,Toxic response,SQL-SAL [10],gradual and much delayed toxic response
same,"Overt cytotoxicity, measured as LDH release, delayed until day","SQL-SAL [4]; 28 μM (4 × Cmax) troglitazone, continuous perfusion, vs 600 μM caffeine",13 days
same,"Overt cytotoxicity, measured as LDH release, found on day","SQL-SAL [4]; 180 μM (30 × Cmax) troglitazone, continuous perfusion, vs 600 μM caffeine",4 days
same,Peak LDH release,SQL-SAL [4]; troglitazone 180nM (30 × Cmax),~4 days
same,Days with significant LDH release (p≤0.05),SQL-SAL [4]; troglitazone 180nM (30 × Cmax),4 to 6 days
same,Peak LDH loss,SQL-SAL [4]; troglitazone 28 μM (4 × Cmax),~13 days
same,Days with significant LDH release (p≤0.05),SQL-SAL [4]; troglitazone 28 μM (4 × Cmax),13 to 15 days
same,half-life at 28 μM,[11],~288 h
same,half-life at 180 μM,[11],~72 h
same,Change in urea,SQL-SAL [5]; [14],gradual decrease
same,Change in urea,SQL-SAL [5]; [15],sharp decrease
same,Days with significant decline in urea secretion (p ≤ 0.05),SQL-SAL [5]; troglitazone 28 μM (4 × Cmax),4 to 28 days
same,Days with significant decline in urea secretion (p ≤ 0.05),SQL-SAL [5]; troglitazone 180μM (30 × Cmax),4 to 10 days
same,half-life at 28 μM,[12],~264 h
same,half-life at 180 μM,[12],~72 h
same,Change in albumin,SQL-SAL [6]; [14],gradual decrease
same,Change in albumin,SQL-SAL [6]; [15],sharp decrease
same,Days with significant decline in albumin secretion (p≤ 0.05),SQL-SAL [6]; troglitazone 28 μM (4 × Cmax),18 to 28 days
same,Days with significant decline in albumin secretion (p≤ 0.05),SQL-SAL [6]; troglitazone 180μM (30 × Cmax),4 to 10 days
N[C@@H]1[C@H]2CN(c3nc4c(cc3F)c(=O)c(C(=O)O)cn4-c3ccc(F)cc3F)C[C@@H]12 [trovafloxacin],LDH leakage,"SQL-SAL [4]; 200 μM (40 × Cmax) trovafloxacin co-incubated with 1 μg/mL LPS, 3 and 5 days",Increased LDH leakage
same,Change in hepatocyte area,hepatocytes [13],decrease in hepatocyte area
